Source: ChEMBL document CHEMBL1156291, “Design of potent and selective GSK3beta inhibitors with acceptable safety profile and pharmacokinetics” (Bioorg Med Chem Lett, 2010)
pIC50: −log10 of the molar value. ≈ marks a conversion by molar mass, not a printed value.

Legend:
[1] = Metabolic stability in mouse liver S9 fraction assessed as compound remaining after 15 mins; type: ADME, subcellular; settings: read-out: Activity
Method in brief: (§1)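 Compound exposed for 15 min to hepatic S9 fraction, human or mouse according to the line. Read-out is percent of parent compound remaining.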

Cytochrome P450 1A2 = biological target: T1, Cytochrome P450 1A2 (Homo sapiens, UniProt P05177); assay: Inhibition of human recombinant CYP1A2; type: ADME
T1 sequence (P05177 whole entry): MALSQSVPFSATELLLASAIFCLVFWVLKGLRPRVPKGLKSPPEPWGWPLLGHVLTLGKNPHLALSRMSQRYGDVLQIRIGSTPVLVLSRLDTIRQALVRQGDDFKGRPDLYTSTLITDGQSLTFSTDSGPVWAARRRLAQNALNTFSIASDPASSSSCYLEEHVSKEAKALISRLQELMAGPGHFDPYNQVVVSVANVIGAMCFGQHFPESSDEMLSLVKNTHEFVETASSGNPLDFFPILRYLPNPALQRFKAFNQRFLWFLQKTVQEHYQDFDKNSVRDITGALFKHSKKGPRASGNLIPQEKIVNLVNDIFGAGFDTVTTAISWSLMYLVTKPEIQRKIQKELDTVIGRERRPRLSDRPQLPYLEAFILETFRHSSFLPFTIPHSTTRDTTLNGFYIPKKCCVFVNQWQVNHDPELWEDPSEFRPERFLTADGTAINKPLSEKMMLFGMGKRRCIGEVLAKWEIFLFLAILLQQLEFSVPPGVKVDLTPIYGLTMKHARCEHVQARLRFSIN
Method in brief: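 Human recombinant CYP1A2 with 3-cyano-7-ethoxycoumarin as probe substrate. Fluorescence read at Ex 410 nm / Em 460 nm. IC50 determined.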

[2] = biological target: Cytochrome P450 1A2 (Homo sapiens) (UniProt P05177); assay: Inhibition of human recombinant CYP1A2 by kinetic assay
[3] = Metabolic stability in human liver S9 fraction assessed as compound remaining after 15 mins; type: ADME, subcellular; settings: read-out: Activity; method in brief: as §1
Caco-2 = assay: Permeability across human Caco-2 cells assessed as compound transport per hr; type: ADME, cell-based
[4] = Lipophilicity, log D at pH 7.4; type: physicochemical; settings: buffer
[5] = Solubility of the compound; type: physicochemical
Method in brief: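 Solubility measured by nephelometry.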

Albumin = Albumin (Homo sapiens, UniProt P02768); assay: Binding affinity to human serum albumin; type: ADME; settings: isolated protein
Sequence of Albumin (P02768 whole entry): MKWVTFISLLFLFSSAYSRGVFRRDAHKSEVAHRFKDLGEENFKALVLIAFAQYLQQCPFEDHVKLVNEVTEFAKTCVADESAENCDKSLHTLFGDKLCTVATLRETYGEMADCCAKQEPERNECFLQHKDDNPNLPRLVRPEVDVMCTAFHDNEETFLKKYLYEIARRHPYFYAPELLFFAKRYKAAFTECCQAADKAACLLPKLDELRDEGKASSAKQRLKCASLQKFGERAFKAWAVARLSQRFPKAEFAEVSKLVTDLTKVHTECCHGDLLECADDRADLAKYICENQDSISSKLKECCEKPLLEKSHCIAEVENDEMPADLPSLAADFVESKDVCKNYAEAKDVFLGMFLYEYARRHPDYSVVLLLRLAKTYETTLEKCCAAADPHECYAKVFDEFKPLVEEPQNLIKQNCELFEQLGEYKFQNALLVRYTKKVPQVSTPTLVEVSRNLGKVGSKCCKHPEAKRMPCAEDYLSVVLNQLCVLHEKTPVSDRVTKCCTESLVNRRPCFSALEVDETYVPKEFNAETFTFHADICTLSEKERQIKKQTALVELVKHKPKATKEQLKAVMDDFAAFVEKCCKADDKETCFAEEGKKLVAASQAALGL

Cytochrome P450 2D6 = Cytochrome P450 2D6 (Homo sapiens, UniProt P10635); assay: Inhibition of human recombinant CYP2D6; type: ADME
Sequence of Cytochrome P450 2D6 (P10635 whole entry): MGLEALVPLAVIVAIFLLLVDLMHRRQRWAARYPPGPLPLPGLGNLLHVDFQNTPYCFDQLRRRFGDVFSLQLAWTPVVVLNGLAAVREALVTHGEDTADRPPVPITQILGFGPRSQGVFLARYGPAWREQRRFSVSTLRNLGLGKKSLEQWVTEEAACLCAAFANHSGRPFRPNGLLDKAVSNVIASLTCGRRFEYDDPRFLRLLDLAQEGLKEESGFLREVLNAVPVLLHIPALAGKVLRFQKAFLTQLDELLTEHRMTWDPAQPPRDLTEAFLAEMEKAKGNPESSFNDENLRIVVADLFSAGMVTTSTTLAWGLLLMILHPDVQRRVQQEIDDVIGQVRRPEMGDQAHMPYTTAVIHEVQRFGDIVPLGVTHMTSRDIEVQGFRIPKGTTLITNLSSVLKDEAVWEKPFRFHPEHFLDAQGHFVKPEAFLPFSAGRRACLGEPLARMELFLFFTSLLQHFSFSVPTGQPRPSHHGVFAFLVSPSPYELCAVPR

Cytochrome P450 2C19 = Cytochrome P450 2C19 (Homo sapiens, UniProt P33261); assay: Inhibition of human recombinant CYP2C19; type: ADME
Sequence of Cytochrome P450 2C19 (P33261 whole entry): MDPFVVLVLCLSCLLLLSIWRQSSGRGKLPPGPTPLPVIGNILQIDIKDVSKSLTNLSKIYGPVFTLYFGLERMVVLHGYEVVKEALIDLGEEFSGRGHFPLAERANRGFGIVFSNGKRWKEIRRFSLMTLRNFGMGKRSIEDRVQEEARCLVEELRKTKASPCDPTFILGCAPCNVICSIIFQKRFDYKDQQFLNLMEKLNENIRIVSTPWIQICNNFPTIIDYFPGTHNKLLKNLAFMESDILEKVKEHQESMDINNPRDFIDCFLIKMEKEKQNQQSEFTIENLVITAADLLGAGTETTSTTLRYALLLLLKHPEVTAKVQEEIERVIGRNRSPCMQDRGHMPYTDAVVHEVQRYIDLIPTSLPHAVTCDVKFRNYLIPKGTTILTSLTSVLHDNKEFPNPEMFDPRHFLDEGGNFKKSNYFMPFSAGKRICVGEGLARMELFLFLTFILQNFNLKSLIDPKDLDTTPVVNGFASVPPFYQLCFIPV

hERG (KCNH2) = hERG (KCNH2) (Homo sapiens, UniProt Q12809); assay: Inhibition of human ERG at 10 uM
Sequence of hERG (KCNH2) (Q12809 whole entry): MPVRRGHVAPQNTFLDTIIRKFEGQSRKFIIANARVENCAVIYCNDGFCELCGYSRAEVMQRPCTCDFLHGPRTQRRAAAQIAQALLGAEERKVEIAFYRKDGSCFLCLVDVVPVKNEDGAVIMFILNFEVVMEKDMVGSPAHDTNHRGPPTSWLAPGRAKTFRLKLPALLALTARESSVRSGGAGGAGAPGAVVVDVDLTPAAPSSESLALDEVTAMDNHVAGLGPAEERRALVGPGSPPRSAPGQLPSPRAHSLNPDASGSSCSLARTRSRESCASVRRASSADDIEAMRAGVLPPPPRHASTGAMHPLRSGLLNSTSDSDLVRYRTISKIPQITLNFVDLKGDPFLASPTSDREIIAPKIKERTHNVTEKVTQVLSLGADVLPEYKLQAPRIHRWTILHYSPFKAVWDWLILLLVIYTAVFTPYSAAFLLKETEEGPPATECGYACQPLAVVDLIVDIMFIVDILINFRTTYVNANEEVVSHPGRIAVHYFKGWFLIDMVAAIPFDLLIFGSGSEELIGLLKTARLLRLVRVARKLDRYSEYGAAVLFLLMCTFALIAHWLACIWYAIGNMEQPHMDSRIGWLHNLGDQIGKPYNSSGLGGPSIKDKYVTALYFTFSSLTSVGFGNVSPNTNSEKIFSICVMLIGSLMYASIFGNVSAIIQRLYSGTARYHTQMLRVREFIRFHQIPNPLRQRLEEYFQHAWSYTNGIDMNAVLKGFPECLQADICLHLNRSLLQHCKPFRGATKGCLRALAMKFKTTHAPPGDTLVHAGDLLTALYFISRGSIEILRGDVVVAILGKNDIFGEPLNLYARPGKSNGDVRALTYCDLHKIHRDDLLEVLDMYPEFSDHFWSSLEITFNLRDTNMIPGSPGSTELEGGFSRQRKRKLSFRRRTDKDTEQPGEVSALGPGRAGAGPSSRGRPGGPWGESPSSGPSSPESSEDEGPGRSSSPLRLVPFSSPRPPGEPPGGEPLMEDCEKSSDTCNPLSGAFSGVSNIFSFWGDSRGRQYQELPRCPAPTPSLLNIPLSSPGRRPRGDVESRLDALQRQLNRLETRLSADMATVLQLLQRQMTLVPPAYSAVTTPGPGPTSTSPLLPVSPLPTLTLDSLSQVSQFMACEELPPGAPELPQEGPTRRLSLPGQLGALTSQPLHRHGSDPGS

Cytochrome P450 2C9 = Cytochrome P450 2C9 (Homo sapiens, UniProt P11712); assay: Inhibition of human recombinant CYP2C9; type: ADME
Sequence of Cytochrome P450 2C9 (P11712 whole entry): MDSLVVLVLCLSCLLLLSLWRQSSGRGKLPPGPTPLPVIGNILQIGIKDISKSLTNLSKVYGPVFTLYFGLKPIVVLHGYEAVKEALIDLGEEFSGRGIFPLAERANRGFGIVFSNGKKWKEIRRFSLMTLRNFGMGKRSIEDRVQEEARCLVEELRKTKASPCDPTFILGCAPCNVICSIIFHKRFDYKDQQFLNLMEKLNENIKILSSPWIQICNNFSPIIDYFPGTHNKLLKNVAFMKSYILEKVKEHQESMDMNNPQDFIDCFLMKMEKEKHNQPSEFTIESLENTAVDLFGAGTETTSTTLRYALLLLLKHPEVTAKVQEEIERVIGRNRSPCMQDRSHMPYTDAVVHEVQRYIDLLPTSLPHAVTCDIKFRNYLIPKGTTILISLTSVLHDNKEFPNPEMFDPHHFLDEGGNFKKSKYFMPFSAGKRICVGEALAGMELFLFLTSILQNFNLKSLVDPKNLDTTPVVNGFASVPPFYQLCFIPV

Cytochrome P450 3A4 = Cytochrome P450 3A4 (Homo sapiens, UniProt P08684); assay: Inhibition of human recombinant CYP3A4; type: ADME
Sequence of Cytochrome P450 3A4 (P08684 whole entry): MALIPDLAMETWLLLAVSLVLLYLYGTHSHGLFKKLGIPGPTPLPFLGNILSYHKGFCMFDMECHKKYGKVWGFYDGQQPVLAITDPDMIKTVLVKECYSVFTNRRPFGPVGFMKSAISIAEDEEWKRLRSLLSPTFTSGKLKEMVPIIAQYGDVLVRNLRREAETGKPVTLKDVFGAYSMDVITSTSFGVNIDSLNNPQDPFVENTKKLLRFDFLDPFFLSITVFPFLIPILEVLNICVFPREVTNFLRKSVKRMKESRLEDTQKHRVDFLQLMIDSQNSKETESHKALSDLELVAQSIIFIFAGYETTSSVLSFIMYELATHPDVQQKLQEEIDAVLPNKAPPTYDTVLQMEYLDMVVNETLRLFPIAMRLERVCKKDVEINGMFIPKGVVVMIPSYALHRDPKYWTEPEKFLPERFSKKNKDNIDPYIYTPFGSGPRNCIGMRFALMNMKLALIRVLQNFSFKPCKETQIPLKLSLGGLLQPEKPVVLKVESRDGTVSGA

[6] = biological target: Glycogen synthase kinase-3 beta (Rattus norvegicus) (UniProt P18266); assay: Inhibition of GSK3-beta assessed as tau phosphorylation
Sequence of Glycogen synthase kinase-3 beta (Rattus norvegicus) (P18266 whole entry, looked up): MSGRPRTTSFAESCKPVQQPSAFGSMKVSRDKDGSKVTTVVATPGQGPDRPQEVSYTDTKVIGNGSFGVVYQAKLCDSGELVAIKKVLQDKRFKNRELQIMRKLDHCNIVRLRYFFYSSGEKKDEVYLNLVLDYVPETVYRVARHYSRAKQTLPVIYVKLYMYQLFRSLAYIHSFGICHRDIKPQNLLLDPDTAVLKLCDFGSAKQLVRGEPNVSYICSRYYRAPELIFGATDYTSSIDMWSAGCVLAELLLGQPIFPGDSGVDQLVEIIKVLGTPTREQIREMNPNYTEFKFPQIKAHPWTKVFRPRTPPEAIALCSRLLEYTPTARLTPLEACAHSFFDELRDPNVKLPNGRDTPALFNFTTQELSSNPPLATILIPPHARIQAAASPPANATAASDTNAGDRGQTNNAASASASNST

[7] = biological target: Voltage-gated inwardly rectifying potassium channel KCNH2 (Homo sapiens, UniProt Q12809); assay: Inhibition of human ERG
[8] = biological target: Cyclin-dependent kinase 4 (Homo sapiens) (UniProt P11802); assay: Inhibition of CDK4 at 10 uM
Sequence of Cyclin-dependent kinase 4 (Homo sapiens) (P11802 whole entry): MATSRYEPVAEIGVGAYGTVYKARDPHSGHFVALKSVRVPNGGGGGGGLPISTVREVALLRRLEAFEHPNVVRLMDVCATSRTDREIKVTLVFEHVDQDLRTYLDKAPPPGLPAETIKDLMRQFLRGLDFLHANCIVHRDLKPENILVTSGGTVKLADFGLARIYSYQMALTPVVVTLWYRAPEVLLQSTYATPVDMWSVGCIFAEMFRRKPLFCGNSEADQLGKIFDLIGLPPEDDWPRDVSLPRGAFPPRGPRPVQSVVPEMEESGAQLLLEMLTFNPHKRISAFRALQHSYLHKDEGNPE

[9] = biological target: Cyclin-dependent kinase 5 (Homo sapiens) (UniProt Q00535); assay: Inhibition of CDK5 at 10 uM
Sequence of Cyclin-dependent kinase 5 (Homo sapiens) (Q00535 whole entry, looked up): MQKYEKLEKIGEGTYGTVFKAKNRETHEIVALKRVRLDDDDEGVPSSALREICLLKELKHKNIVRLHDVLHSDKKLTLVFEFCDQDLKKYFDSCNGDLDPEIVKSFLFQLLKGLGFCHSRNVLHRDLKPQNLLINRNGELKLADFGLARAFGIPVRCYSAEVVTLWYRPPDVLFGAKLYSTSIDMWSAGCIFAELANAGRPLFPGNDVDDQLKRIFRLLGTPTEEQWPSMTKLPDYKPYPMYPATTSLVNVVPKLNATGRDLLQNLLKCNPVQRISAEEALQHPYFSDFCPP

[10] = biological target: Cyclin-dependent kinase 2 (Homo sapiens) (UniProt P24941); assay: Inhibition of CDK2 at 10 uM
[11] = biological target: Cyclin-dependent kinase 9 (Homo sapiens) (UniProt P50750); assay: Inhibition of CDK9 at 10 uM

SMILES	remaining at 0.25 h [1] [%]	pIC50 (Cytochrome P450 1A2)	pIC50 [2]	logD [4]	solubility [5] [µg/mL]	also measured
CCCC(=O)Nc1n[nH]c2cc(Cl)c(-c3ccoc3)cc12	4	> 6.40	7.52	4.1	< 20	remaining at 0.25 h [3]: 45%; permeability (Caco-2): 12.3%
O=C(Nc1n[nH]c2cc(Cl)c(-c3ccccc3)cc12)N1CCCC1	79	–	–	–	< 20	–
O=C(CN1CCOCC1)Nc1n[nH]c2cc(Cl)ccc12	–	–	–	3.1	< 20	–
CCCC(=O)Nc1n[nH]c2c(F)c(F)ccc12	93	–	–	3	54 (≈ 226 µM)	remaining at 0.25 h [3]: 98%; permeability (Caco-2): 16.33%
CCCC(=O)Nc1n[nH]c2cc(Cl)c(-c3ccc(OCc4ccccc4)cc3)cc12	–	< 5.00	–	–	–	–
CCCC(=O)Nc1n[nH]c2cc(Cl)c(-c3ccc(O)cc3)cc12	19	–	7.10	3.9	< 20	permeability (Caco-2): 8.02%
CCCC(=O)Nc1n[nH]c2cc(-c3ccc(O)cc3)c(Br)cc12	10	< 5.00	7.15	4.4	< 20	remaining at 0.25 h [3]: 91%; Activity (Albumin): 99.3%; pIC50 (Cytochrome P450 2D6): < 5.00; pIC50 (Cytochrome P450 2C19): < 5.00; inhibition at 10 µM (hERG (KCNH2)): 7%; pIC50 (Cytochrome P450 2C9): < 5.00; pIC50 (Cytochrome P450 3A4): < 5.00
CCCC(=O)Nc1n[nH]c2cc(-c3ccc(O)cc3)ccc12	4	< 4.30	4.66	–	67 (≈ 227 µM)	remaining at 0.25 h [3]: 58%; Activity (Albumin): 97.3%; permeability (Caco-2): 15.25%
O=C(CN1CCOCC1)Nc1n[nH]c2cc(Cl)c(-c3ccccc3)cc12	–	–	–	3.49	28 (≈ 75.5 µM)	–
O=C(O)CCC(=O)Nc1n[nH]c2cc(Cl)ccc12	–	< 4.30	–	< 1	–	Activity (Albumin): < 90%; solubility ([5]; read-out: solubility): 716 µg/mL (≈ 2670 µM)
CCCC(=O)Nc1n[nH]c2cc(Cl)c(-c3ccc(F)cc3)cc12	–	6.08	6.89	–	–	–
CCCC(=O)Nc1n[nH]c2cc(Cl)c(-c3ccccc3)cc12	40	> 6.40	7.10	3.7	< 20	remaining at 0.25 h [3]: 91%; Activity (Albumin): 99.4%; pIC50 (Cytochrome P450 2D6): < 5.00; permeability (Caco-2): 3.9%; pIC50 (Cytochrome P450 2C19): < 5.00; inhibition at 10 µM (hERG (KCNH2)): 24%; pIC50 (Cytochrome P450 2C9): < 5.00; pIC50 (Cytochrome P450 3A4): < 5.00
CCCC(=O)Nc1n[nH]c2cc(Cl)c(Br)cc12	87	6.26	–	4.4	< 20	remaining at 0.25 h [3]: 97%; permeability (Caco-2): 17.25%
CCCC(=O)Nc1n[nH]c2cc(-c3cccnc3)ccc12	–	5.92	5.23	–	–	–
CCCC(=O)Nc1n[nH]c2cc(-c3cc(F)cc(F)c3)ccc12	–	4.86	5.57	–	–	–
CCCC(=O)Nc1n[nH]c2cc(Cl)c(-c3ccc([N+](=O)[O-])cc3)cc12	–	5.35	–	–	–	–
CCCC(=O)Nc1n[nH]c2cc(Cl)c(-c3ccc(C)cc3)cc12	–	5.76	–	–	–	–
O=C(NCCCn1ccnc1)Nc1n[nH]c2cc(Cl)c(-c3ccccc3)cc12	85	–	–	–	< 20	–
CCCC(=O)Nc1n[nH]c2c(F)c(F)c(-c3ccccc3)cc12	56	–	–	2.4	4 (≈ 12.7 µM)	remaining at 0.25 h [3]: 86%
CC(C(=O)Nc1n[nH]c2cc(Cl)c(-c3ccccc3)cc12)N1CCCCC1 (centres undefined)	–	–	–	3.53	< 20	–
CCCC(=O)Nc1n[nH]c2cc(-c3ccsc3)ccc12	–	5.72	–	–	–	–
CCCC(=O)Nc1n[nH]c2cc(Cl)c(-c3ccc(N)cc3)cc12	–	6.01	–	–	–	–
CCC(=O)Nc1n[nH]c2cc(Cl)ccc12	–	–	–	2.2	–	Activity (Albumin): 92.8%; solubility ([5]; read-out: solubility): 168 µg/mL (≈ 751 µM)
CN1CCN(CCCNC(=O)Nc2n[nH]c3cc(Cl)c(-c4ccccc4)cc23)CC1	100	–	–	–	> 208	–
O=C(Nc1ccccc1)Nc1n[nH]c2cc(Cl)c(-c3ccccc3)cc12	92	–	–	–	< 20	pIC50 [6]: 6.57; pIC50 [7]: < 5.00; inhibition [8]: < 50%; inhibition [9]: < 50%; inhibition [10]: < 50%; inhibition [11]: 81%
CCCC(=O)Nc1n[nH]c2cc(-c3ccccc3)ccc12	–	< 5.00	6.41	–	–	–
